Measurements pooled from the literature.
Lines come from different studies, so protocols differ.
PPARG: Peroxisome proliferator-activated receptor gamma (PPARG, Homo sapiens, UniProt P37231)

SMILES | target | effect on | mode | technique | notes | measurement | value
Cc1cc2nc3c(=O)[nH]c(=O)nc-3n(C[C@H](O)[C@H](O)[C@H](O)COP(=O)(O)OP(=O)(O)OC[C@H]3O[C@@H](n4cnc5c(N)ncnc54)[C@H](O)[C@@H]3O)c2cc1C | YTH domain-containing family protein 2 (YTHDF2, Homo sapiens, UniProt Q9Y5A9) | binding |  |  | lysate | Kd | 0.062 µM
COc1ccc(-c2nsc(NC(=O)[C@@H]3C[C@H]3C)c2C)cc1 | Metabotropic glutamate receptor 5 (GRM5, Homo sapiens, UniProt P41594) | calcium signal | agonist |  |  | EC50 | > 25 µM
CC(C)(Oc1ccc(CCNC(=O)c2ccc(Cl)cc2)cc1)C(=O)O | PPARG | binding |  | ITC |  | Kd | 30.3 µM
C#Cc1cccc(Nc2ncnc3cc(OC)c(OCCCCCCC(=O)NO)cc23)c1 | Histone deacetylase 5 (HDAC5, Homo sapiens, UniProt Q9UQL6) | cell-free assay |  |  |  | Kd | > 30.2 µM
CC(=O)c1cc([N+](=O)[O-])c(Sc2cccc(Cl)c2Cl)s1 | Caspase-3 (CASP3, Homo sapiens, UniProt P42574) | enzyme activity | inhibitor |  |  | EC50 | > 50 µM
CCCCCCCCCCCCCCCCC#CC(=O)O | DNA topoisomerase 1 (TOP1, Homo sapiens, UniProt P11387) | enzyme activity | inhibitor |  |  | EC50 | 20.5 µM
CCCCOc1nc(N)c2[nH]c(=O)n(CCN)c2n1 | Toll-like receptor 8 (TLR8, Homo sapiens, UniProt Q9NR97) | reporter gene | agonist |  |  | EC50 | 209 µM
COc1cc(-c2cc3c(cc2C)C(=O)Nc2cc(CC(=O)Nc4ccc(N5CCOCC5)cc4)ccc2N3)ccc1[N+](=O)[O-] | Serine/threonine-protein kinase Chk1 (CHEK1, Homo sapiens, UniProt O14757) | enzyme activity | inhibitor |  |  | IC50 | 64.4 nM
Cc1noc(C)c1-c1ccc(-c2nc3cnccn3c2NC(C)(C)C)cc1 | Bromodomain and PHD finger-containing protein 3 (BRPF3, Homo sapiens, UniProt Q9ULD4) | cell-free assay |  | competition with immobilised ligand |  | Kd | 40 µM
Cc1cnc(-c2ccc(-c3ccc(NC(=O)Nc4c(F)cc(F)cc4F)cc3F)c3c2C(=O)NC3)[nH]1 | Discoidin domain-containing receptor 2 (DDR2, Homo sapiens, UniProt Q16832) | binding |  | competition with immobilised ligand |  | Kd | 0.003 µM
CSCC[C@H](NC(=O)[C@H](CCC(=O)O)NC(=O)[C@@H]1CCCN1C(=O)[C@@H](NC(=O)[C@@H]1CCCN1)[C@@H](C)O)C(=O)N[C@@H](CCCNC(=N)N)C(=O)N[C@@H](CCC(=O)O)C(=O)N[C@@H](CCCCN)C(=O)N[C@@H](CC(C)C)C(=O)N[C@H]1CSSC[C@@H]2NC(=O)[C@@H](NC(=O)[C@H](Cc3ccc(O)cc3)NC(=O)[C@H](CCCNC(=N)N)NC(=O)[C@H](C)NC(=O)[C@@H]3CCCN3C(=O)[C@H](CC(N)=O)NC(=O)[C@@H](NC(=O)[C@H](C)NC(=O)[C@H](C)NC(=O)[C@H](C)N)[C@@H](C)O)CSSC[C@H](NC(=O)CNC(=O)[C@H](CO)NC(=O)[C@H](CC(C)C)NC2=O)C(=O)N[C@@H]([C@@H](C)O)C(=O)N[C@@H](CCC(N)=O)C(=O)N[C@@H](CCC(N)=O)C(=O)N[C@@H](CC(=O)O)C(=O)N[C@@H](CC(C)C)C(=O)N[C@@H](CC(C)C)C(=O)N[C@@H]([C@@H](C)O)C(=O)N[C@@H](CC(C)C)C(=O)N[C@H](C(=O)N2CCC[C@H]2C(=O)N[C@@H](Cc2ccc(O)cc2)C(=O)O)CSSC[C@@H](C(=O)NCC(=O)NCC(=O)N2CCC[C@H]2C(=O)N[C@@H](CCCNC(=N)N)C(=O)N[C@@H](Cc2c[nH]c3ccccc23)C(=O)N[C@@H](CO)C(=O)N[C@H](C(=O)N[C@@H](CCC(=O)O)C(=O)N[C@@H](C)C(=O)O)[C@@H](C)O)NC(=O)[C@H](C(C)C)NC(=O)[C@H](CCCNC(=N)N)NC(=O)[C@H](C(C)C)NC(=O)[C@H](CC(C)C)NC(=O)[C@H](C)NC(=O)[C@H](CCCNC(=N)N)NC(=O)[C@H](C(C)C)NC(=O)[C@H](Cc2ccccc2)NC(=O)[C@H](Cc2c[nH]cn2)NC(=O)[C@H](Cc2c[nH]cn2)NC(=O)CNC1=O | Relaxin receptor 2 (RXFP2, Homo sapiens, UniProt Q8WXD0) | cAMP | agonist |  |  | EC50 | 1.66e-05 µM
CCOCc1nc(O)c(-c2nnc(Cc3ccc(Cl)cn3)o2)c(O)c1-c1c(OC)cccc1OC | Apelin receptor (Rattus norvegicus, UniProt Q9JHG3) | cAMP | agonist |  |  | EC50 | 2e-05 µM
CC1(C)C=Cc2c(ccc3c2OC[C@@H](c2ccc(O)cc2O)C3)O1 | PPARG | binding |  | ITC |  | Kd | 14.6 µM
